# Results published in ChEMBL document CHEMBL1123477, “Phenethyl ester derivative analogues of the C-terminal tetrapeptide of gastrin as potent gastrin antagonists” (J Med Chem, 1986).
# pIC50: −log10 of the molar value. Active and inactive are the calls of the source. The calls are words filed in the database; no cut-off is given here. Where a SMILES comes first, the peptide text is derived from it. The star is where a group is joined. Boc = CC(C)(C)OC(=O)*
# System: Rattus norvegicus
# Test: Compound was evaluated for the antagonist activity (ED50) against gastrin-induced acid secretion in the anesthetized rat.
# Format: functional
# Conditions: not given
# Summary of the method: (§1)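 Urethane-anaesthetized rats (ip) with the stomach continuously perfused at 30 °C with propionate-succinate solution. Cumulative pH was recorded over time as the index of acid secretion. Compound in alkaline aqueous solution was given as an iv bolus together with (Leu15)-human gastrin I, usually 80 pmol. H+ output, taken from the stimulated minus basal trace, was expressed as % inhibition relative to gastrin alone.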
row,Structure (SMILES),ED50
1,CC(C)C[C@H](NC(=O)[C@H](Cc1c[nH]c2ccccc12)NC(=O)CCNC(=O)OC(C)(C)C)C(=O)N[C@H](CC(=O)O)C(=O)OCCc1ccccc1,0.08 mg/kg
2,CC(C)C[C@H](NC(=O)[C@H](Cc1c[nH]c2ccccc12)NC(=O)CCNC(=O)OC(C)(C)C)C(=O)N[C@@H](CC(=O)O)C(=O)OCCc1ccc(F)cc1,0.02 mg/kg
3,CC(C)C[C@H](NC(=O)[C@H](Cc1c[nH]c2ccccc12)NC(=O)OC(C)(C)C)C(=O)N[C@@H](CC(=O)O)C(=O)OCCc1ccccc1C(F)(F)F,1.5 mg/kg
4,CC(C)C[C@H](NC[C@H](Cc1c[nH]c2ccccc12)NC(=O)OC(C)(C)C)C(=O)N[C@@H](CC(=O)O)C(=O)OCCc1ccc(F)cc1,0.1 mg/kg
5,CC(C)C[C@H](NC(=O)[C@H](Cc1c[nH]c2ccccc12)NC(=O)OC(C)(C)C)C(=O)N[C@@H](CC(=O)O)C(=O)OCCc1cccc(C(F)(F)F)c1,> 1 mg/kg
6,CC(C)C[C@H](NC(=O)[C@H](Cc1c[nH]c2ccccc12)NC(=O)OC(C)(C)C)C(=O)N[C@@H](CC(=O)O)C(=O)OCCc1ccc(F)cc1,0.08 mg/kg
7,CC(C)C[C@H](NC(=O)[C@H](Cc1c[nH]c2ccccc12)NC(=O)OC(C)(C)C)C(=O)N[C@@H](CC(=O)O)C(=O)OCCc1ccccc1,0.1 mg/kg
8,CC(C)C[C@H](NC[C@H](Cc1c[nH]c2ccccc12)NC(=O)OC(C)(C)C)C(=O)N[C@@H](CC(=O)O)C(=O)OCCc1ccccc1,1 mg/kg
9,CC(C)C[C@H](NC(=O)[C@@H](Cc1c[nH]c2ccccc12)NC(=O)CCNC(=O)OC(C)(C)C)C(=O)N[C@H](CC(=O)O)C(=O)OCCc1ccccc1,0.04 mg/kg
10,CC(C)C[C@H](NC(=O)[C@H](Cc1c[nH]c2ccccc12)NC(=O)OC(C)(C)C)C(=O)N[C@@H](CC(=O)O)C(=O)OCCc1ccccc1F,0.1 mg/kg
11,CC(C)C[C@H](NC(=O)[C@@H](Cc1c[nH]c2ccccc12)NC(=O)OC(C)(C)C)C(=O)N[C@@H](CC(=O)O)C(=O)OCCc1ccccc1,0.8 mg/kg

# System: Rattus norvegicus
# Test: Compound was evaluated for the antagonist activity (ED50) against gastrin-induced acid secretion in the anesthetized rat; Inactive
# Format: functional, organism-based
# Conditions: not given
# Summary of the method: as §1
row,Structure (SMILES),ED50
1,CC(C)C[C@H](NC(=O)OC(C)(C)C)C(=O)N[C@@H](CC(=O)O)C(=O)OCCc1ccccc1,inactive
2,CC(C)C[C@@H](NC(=O)[C@H](Cc1c[nH]c2ccccc12)NC(=O)OC(C)(C)C)C(=O)N[C@H](CC(=O)OCCc1ccc(F)cc1)C(=O)O,inactive

# System: not listed separately
# Test: Compound was evaluated for the inhibition of [125 I](Nle12)HG-13 binding to isolated gastric mucosa cells.
# Parameters: species or system Oryctolagus cuniculus
# Conditions: in the assay text read “(Nle11)” for “(Nle12)”
# Summary of the method: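 Dispersed rabbit fundic mucosal cells (collagenase/EDTA digestion, mixed population with about 45% parietal cells) were incubated in Hepes-buffered Earle's medium with 0.2% BSA, pH 7.4. Incubation was 30 min at 37 °C with 20 pM mono-iodinated (Nle11)-HG-13 (chloramine T labelling) plus varied peptide concentrations. Nonsaturable binding was defined with 1 × 10^-6 M unlabeled (Nle11)-HG-13.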
row,pIC50,Structure (SMILES)
1,7.30,CC(C)C[C@H](NC(=O)[C@@H](Cc1c[nH]c2ccccc12)NC(=O)CCNC(=O)OC(C)(C)C)C(=O)N[C@H](CC(=O)O)C(=O)NC(Cc1ccccc1)C(N)=O (some centres not stated)
2,6.30,CC(C)C[C@H](NC(=O)[C@H](Cc1c[nH]c2ccccc12)NC(=O)OC(C)(C)C)C(=O)N[C@@H](CC(=O)O)C(=O)N[C@@H](Cc1ccccc1)C(N)=O (Boc-WLDF-NH2)
3,6.12,CC(C)C[C@H](NC(=O)[C@H](Cc1c[nH]c2ccccc12)NC(=O)OC(C)(C)C)C(=O)N[C@@H](CC(=O)O)C(=O)OCCc1ccccc1
4,7.12,CC(C)C[C@H](NC(=O)[C@@H](Cc1c[nH]c2ccccc12)NC(=O)CCNC(=O)OC(C)(C)C)C(=O)N[C@H](CC(=O)O)C(=O)OCCc1ccccc1
